In ChEMBL document CHEMBL2331228, “Synthesis and insight into the structure-activity relationships of chalcones as antimalarial agents” (J Med Chem, 2013):
≈ marks a conversion by molar mass, not a printed value.

How the values were obtained:
Plasmodium falciparum [1] = assay: Antimalarial activity against schizont stage of chloroquine-sensitive Plasmodium falciparum 3D7 after more than 40 hrs by Giemsa staining-based light microscopic analysis; format: functional; details: 3D7, 40 h
Procedure, shortened: (§1)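 Ring stages (5% D-sorbitol synchronized) of 3D7 were grown in RPMI with 10% FBS, gentamycin and Fungizone at 37 °C under CO2. They were exposed in duplicate to compound (DMSO stock, 5 mg/mL) at 2, 10 and 50 μg/mL, with 3% cell suspension and 1% parasitized cells, for >40 h. Giemsa-stained thin smears were counted for schizonts. MIC is the lowest concentration giving 100% inhibition of schizont maturation.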

Plasmodium falciparum [2] = assay: Antimalarial activity against schizont stage of chloroquine-sensitive Plasmodium falciparum 3D7 assessed as reduction in parasitemia at 50 ug/ml after more than 40 hrs by Giemsa staining-based light microscopy; format: functional; parameters: scale not given: the % may be the effect or the level left; procedure, shortened: as §1

Row | SMILES | MIC (Plasmodium falciparum [1]) [µM] | Activity (Plasmodium falciparum [2]) [%]
1 | CC(C)=CCCC1(C)C=Cc2c(ccc(C(=O)/C=C/c3ccc(C#N)cc3)c2O)O1 (stereo unspecified) | 5.01 (≈ 2 µg/mL) | –
2 | CC(C)=CCCC1(C)C=Cc2c(ccc(C(=O)/C=C/c3ccc(F)cc3)c2O)O1 (stereo unspecified) | 128 (≈ 50.1 µg/mL) | –
3 | CC1(C)C=Cc2c(ccc(C(=O)/C=C/c3cc(C=O)ccc3O)c2O)O1 | 28.6 (≈ 10 µg/mL) | –
4 | CC(C)=CCCC1(C)C=Cc2c(ccc(C(=O)/C=C/c3ccccn3)c2O)O1 (stereo unspecified) | 26.7 (≈ 10 µg/mL) | –
5 | CC(=O)Oc1ccc(/C=C/C(=O)c2ccc3c(c2O)C=CC(C)(C)O3)cc1 | 27.5 (≈ 10 µg/mL) | –
6 | CC1(C)C=Cc2c(ccc(C(=O)/C=C/c3cccnc3)c2O)O1 | 32.6 (≈ 10 µg/mL) | –
7 | CC(C)=CCCC1(C)C=Cc2c(ccc(C(=O)/C=C/c3cccnc3)c2OCCN2CCCCC2)O1 (stereo unspecified) | 4.11 (≈ 2 µg/mL) | –
8 | CC1(C)C=Cc2c(ccc(C(=O)/C=C/c3cc4ccccc4nc3Cl)c2O)O1 | 128 (≈ 50.1 µg/mL) | –
9 | CC(C)=CCCC1(C)C=Cc2c(ccc(C(=O)/C=C/c3ccc4oc(C(=O)c5ccccc5)cc4c3)c2O)O1 (stereo unspecified) | 19.3 (≈ 10 µg/mL) | –
10 | CC1(C)C=Cc2c(ccc(C(=O)/C=C/c3ccc(Cl)cc3)c2O)O1 | 147 (≈ 50.1 µg/mL) | –
11 | CC(C)=CCCC1(C)C=Cc2c(ccc(C(=O)/C=C/c3ccc(Cl)cc3)c2O)O1 (stereo unspecified) | > 123 | <100
12 | CC(C)=CCCC1(C)C=Cc2c(ccc(C(=O)CCc3cc(C=O)ccc3O)c2O)O1 (stereo unspecified) | 10.3 (≈ 4.33 µg/mL) | –
13 | Cc1ccc2nc(Cl)c(/C=C/C(=O)c3ccc4c(c3O)C=CC(C)(C)O4)cc2c1 | 123 (≈ 50.1 µg/mL) | –
14 | CC(C)=CCc1cc(C(=O)/C=C/c2ccc(N(C)C)cc2)c(O)cc1O | 142 (≈ 50.1 µg/mL) | –
15 | CC1(C)C=Cc2c(ccc(C(=O)/C=C/c3ccc([N+](=O)[O-])cc3)c2O)O1 | > 142 | <100
16 | CC(C)=CCCC1(C)C=Cc2ccc(O)c(C(=O)CCc3cc(C=O)ccc3O)c2O1 (stereo unspecified) | 9.12 (≈ 3.84 µg/mL) | –
17 | CC1(C)CCc2c(ccc(C(=O)/C=C/c3cccnc3)c2O)O1 | 32.4 (≈ 10 µg/mL) | –
18 | COc1ccc(/C=C/C(=O)c2ccc3c(c2O)CCC(C)(CCCC(C)C)O3)cc1 (stereo unspecified) | 123 (≈ 50.1 µg/mL) | –
19 | COc1ccc(/C=C/C(=O)c2ccc3c(c2O)C=CC(C)(C)O3)cc1 | > 149 | <100
20 | COc1ccc(/C=C/C(=O)c2cc(CC=C(C)C)c(O)cc2O)cc1O | 28.2 (≈ 10 µg/mL) | –
21 | CC(C)=CCCC1(C)C=Cc2c(ccc(C(=O)/C=C/c3ccc(F)c(F)c3)c2O)O1 (stereo unspecified) | 22.6 (≈ 9.28 µg/mL) | –
22 | CC(C)=CCCC1(C)C=Cc2c(ccc(C(=O)/C=C/c3cccnc3)c2O)O1 (stereo unspecified) | 5.33 (≈ 2 µg/mL) | –
23 | CC(C)=CCCC1(C)C=Cc2c(ccc(/C=C/C(=O)c3cccc(C)c3)c2O)O1 (stereo unspecified) | 25.8 (≈ 10 µg/mL) | –
24 | COc1ccc(/C=C/C(=O)c2ccc3c(c2O)C=CC(C)(CCC=C(C)C)O3)cc1OC (stereo unspecified) | 115 (≈ 50.1 µg/mL) | –
25 | CC(C)=CCCC1(C)C=Cc2c(ccc(C(=O)/C=C/c3ccc(Cl)cc3Cl)c2O)O1 (stereo unspecified) | > 113 | <100

Row | SMILES | MIC (Plasmodium falciparum [1]) [µM] | Activity (Plasmodium falciparum [2]) [%]
26 | CC1(C)C=Cc2c(ccc(C(=O)/C=C/c3ccc(F)cc3F)c2O)O1 | > 146 | <100
27 | CC1(C)C=Cc2c(ccc(C(=O)/C=C/c3ccc(F)cc3)c2O)O1 | 154 (≈ 50.1 µg/mL) | –
28 | COc1ccc(CCC(=O)c2ccc3c(c2O)C=CC(C)(C)O3)cc1OC | > 136 | <100
29 | CC1(C)C=Cc2c(ccc(C(=O)/C=C/c3ccc(Cl)cc3Cl)c2O)O1 | 5.34 (≈ 2 µg/mL) | –
30 | COc1cc(OC)c(OC)cc1/C=C/C(=O)c1cc(CC=C(C)C)c(O)cc1O | 25.1 (≈ 10 µg/mL) | –
31 | CC(C)CCCC1(C)CCc2c(ccc(C(=O)/C=C/c3ccc(O)cc3)c2O)O1 (stereo unspecified) | 127 (≈ 50.1 µg/mL) | –
32 | COc1cc(OC)c(OC)cc1/C=C/C(=O)c1ccc2c(c1O)C=CC(C)(C)O2 | 25.2 (≈ 10 µg/mL) | –
33 | CC(C)=CCCC1(C)C=Cc2c(ccc(C(=O)/C=C/c3ccc(N(C)C)cc3)c2O)O1 (stereo unspecified) | > 120 | <100
34 | CC(C)=CCc1cc(C(=O)/C=C/c2ccc(Cl)cc2)c(O)cc1O | 146 (≈ 50.1 µg/mL) | –
35 | CC1(C)C=Cc2c(ccc(C(=O)/C=C/c3cnc4ccccc4c3)c2O)O1 | > 140 | <100
36 | COc1cc(/C=C/C(=O)c2ccc3c(c2O)C=CC(C)(CCC=C(C)C)O3)cc(OC)c1OC (stereo unspecified) | 21.6 (≈ 10 µg/mL) | –
37 | CC1(C)C=Cc2c(ccc(C(=O)/C=C/c3ccc(Br)cc3)c2O)O1 | 130 (≈ 50.2 µg/mL) | –
38 | CCOc1ccc(/C=C/C(=O)c2cc(CC=C(C)C)c(O)cc2O)cc1 | 28.4 (≈ 10 µg/mL) | –
39 | COCOc1ccc(/C=C/C(=O)c2c(O)c3c(c4c2OC(C)(CCC=C(C)C)C=C4)OC(C)(CCC=C(C)C)C=C3)cc1C(OC)OC (stereo unspecified) | 15.2 (≈ 10 µg/mL) | –
40 | CC1(C)C=Cc2c(ccc(C(=O)CCc3ccc(O)c(O)c3)c2O)O1 | 29.4 (≈ 10 µg/mL) | –
41 | COc1ccc(CCC(=O)c2ccc3c(c2O)C=CC(C)(C)O3)cc1 | > 148 | <100
42 | CC(C)=CCCC1(C)C=Cc2c(ccc(C(=O)/C=C/c3ccc(O)cc3)c2O)O1 (stereo unspecified) [LESPEOL] | 25.6 (≈ 10 µg/mL) | –
43 | CC(C)CCCC1(C)CCc2c(ccc(C(=O)/C=C/c3cccnc3)c2O)O1 (stereo unspecified) | 5.27 (≈ 2 µg/mL) | –
44 | COc1ccc(/C=C/C(=O)c2ccc3c(c2O)C=CC(C)(C)O3)cc1OC | 137 (≈ 50.1 µg/mL) | –
45 | CC1(C)C=Cc2c(ccc(C(=O)/C=C/c3ccc(O)cc3)c2O)O1 | 155 (≈ 50.1 µg/mL) | –
46 | CCOc1ccc(/C=C/C(=O)c2ccc3c(c2O)C=CC(C)(CCC=C(C)C)O3)cc1 (stereo unspecified) | 120 (≈ 50.1 µg/mL) | –
47 | CC1(C)C=Cc2c(ccc(C(=O)/C=C/c3ccc(C#N)cc3)c2O)O1 | > 151 | <100
48 | COc1cc(/C=C/C(=O)c2cc(CC=C(C)C)c(O)cc2O)ccc1O | 28.2 (≈ 10 µg/mL) | –
49 | CC(C)=CCCC1(C)C=Cc2c(ccc(C(=O)/C=C/c3cnc4ccccc4c3)c2O)O1 (stereo unspecified) | 23.5 (≈ 10 µg/mL) | –
50 | COc1ccc(/C=C/C(=O)c2cc(CC=C(C)C)c(O)cc2O)cc1 | 28.6 (≈ 9.67 µg/mL) | –

Row | SMILES | MIC (Plasmodium falciparum [1]) [µM] | Activity (Plasmodium falciparum [2]) [%]
51 | COCOc1ccc(/C=C/C(=O)c2ccc3c(c2O)C=CC(C)(CCC=C(C)C)O3)cc1C=O (stereo unspecified) | 21.6 (≈ 10 µg/mL) | –
52 | CC1(C)C=Cc2c(ccc(C(=O)/C=C/c3ccc(F)c(F)c3)c2O)O1 | 146 (≈ 50 µg/mL) | –
53 | CC(C)=CCCC1(C)C=Cc2c(ccc(C(=O)/C=C/c3cc(Cl)cc(Cl)c3)c2O)O1 (stereo unspecified) | 113 (≈ 50.2 µg/mL) | –
54 | CC(C)=CCCC1(C)C=Cc2c(ccc(C(=O)/C=C/c3ccc(Br)cc3)c2O)O1 (stereo unspecified) | > 111 | <100
55 | COc1ccccc1/C=C/C(=O)c1ccc2c(c1O)C=CC(C)(C)O2 | > 149 | <100
56 | COc1ccc(C(=O)c2cc3cc(/C=C/C(=O)c4ccc5c(c4O)C=CC(C)(CCC=C(C)C)O5)ccc3o2)cc1 (stereo unspecified) | > 91.2 | <100
57 | CC1(C)C=Cc2c(ccc(C(=O)/C=C/c3ccccn3)c2O)O1 | 32.6 (≈ 10 µg/mL) | –
58 | CC(C)=CCCC1(C)C=Cc2c(ccc(C(=O)/C=C/c3cccc([N+](=O)[O-])c3)c2O)O1 (stereo unspecified) | 4.77 (≈ 2 µg/mL) | –
59 | CCOc1cc(F)ccc1/C=C/C(=O)c1ccc2c(c1O)C=CC(C)(C)O2 | 136 (≈ 50.1 µg/mL) | –
60 | COCOc1ccc(/C=C/C(=O)c2cc(CC=C(C)C)c(O)cc2O)cc1 | 27.2 (≈ 10 µg/mL) | –
61 | CC1(C)C=Cc2c(ccc(C(=O)CCc3ccc(O)cc3)c2O)O1 | 30.9 (≈ 10 µg/mL) | –
62 | CC(C)=CCCC1(C)C=Cc2c(ccc(C(=O)/C=C/c3cc4cc(C)ccc4nc3Cl)c2O)O1 (stereo unspecified) | 106 (≈ 50.1 µg/mL) | –
63 | CC(C)=CCCC1(C)C=Cc2c(ccc(/C=C/C(=O)c3ccc(C)c(C)c3)c2O)O1 (stereo unspecified) | 24.9 (≈ 10 µg/mL) | –
64 | CC(C)=CCCC1(C)C=Cc2c(ccc(C(=O)/C=C/c3ccc([N+](=O)[O-])cc3)c2O)O1 (stereo unspecified) | 119 (≈ 50.1 µg/mL) | –
65 | COc1ccc(/C=C/C(=O)c2ccc(O)c(CC=C(C)C)c2O)cc1O | 28.2 (≈ 10 µg/mL) | –
66 | CC1(C)C=Cc2c(ccc(C(=O)/C=C/c3ccc(OCCN4CCCCC4)cc3)c2OCCN2CCCCC2)O1 | 3.67 (≈ 2 µg/mL) | –
67 | CC(C)=CCCC1(C)C=Cc2c(ccc(C(=O)/C=C/c3cc4ccccc4nc3Cl)c2O)O1 (stereo unspecified) | 109 (≈ 50.1 µg/mL) | –
68 | COc1ccc(/C=C/C(=O)c2cc(CC=C(C)C)c(O)cc2O)cc1OC | 27.2 (≈ 10 µg/mL) | –
69 | COc1ccccc1/C=C/C(=O)c1cc(CC=C(C)C)c(O)cc1O | 29.6 (≈ 10 µg/mL) | –
70 | CCOc1ccc(/C=C/C(=O)c2ccc3c(c2O)C=CC(C)(C)O3)cc1 | > 143 | <100
71 | CC1(C)CCc2cc(C(=O)/C=C/c3cccnc3)c(O)cc2O1 | 32.4 (≈ 10 µg/mL) | –
72 | CCOc1cc(/C=C/C(=O)c2ccc3c(c2O)C=CC(C)(C)O3)ccc1F | > 136 | <100
73 | CC(C)=CCCC1(C)C=Cc2c(ccc(C(=O)/C=C/c3ccc(OCCN4CCCCC4)cc3)c2OCCN2CCCCC2)O1 (stereo unspecified) | 3.26 (≈ 2 µg/mL) | –
74 | COc1ccc(/C=C/C(=O)c2ccc3c(c2O)C=CC(C)(CCC=C(C)C)O3)cc1 (stereo unspecified) | > 124 | <100
75 | COc1ccccc1/C=C/C(=O)c1ccc2c(c1O)C=CC(C)(CCC=C(C)C)O2 (stereo unspecified) | 124 (≈ 50.1 µg/mL) | –
